Bioassay records: PubChem, several laboratories
DDE Tn7 FP inh = DD(E)-Tn7 binding inhibition, primary FP screen | P02675 | FP displacement of FITC-Tn7 peptide from fibrin DD(E); 0% = median of compound wells per plate | inhibition, % at 8.3 µM | 0.13% of 370,000 active;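 active means inhibition above the mean of compounds falling within the control limits plus 3 SD of them, cut at about 14% in these data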;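 further: 0% = plate median of compound wells and 100% = 10 µM Aha-Tn7 peptide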
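Assay system: Fibrin-DD(E) protein isolated from polymerized human fibrin clots; read-out basis: percent inhibition; medium: Tris/NaCl/CaCl2 buffer, pH 7.8; signal: FP measurement; incubation: 10 min plus 3 h, room temperature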
Keap1-Nrf2 PPI = inhibitors of human Keap1-Nrf2 protein-protein interaction; Q14145; Keap1 Kelch-Nrf2 peptide fluorescence polarization, 1536-well; inhibition, % at 9.4 µM; 0.15% of 340,000 active; AID 504523; in the data active means inhibition above about 12%; inconclusive means no clear call, values can overlap the other calls; inactive means below about 7.3%;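 further: human Keap1 Kelch domain with fluorescein labeled Nrf2 9mer peptide probe; 0% = neutral control wells and 100% = peptide positive control; higher means more block of Keap1 binding to Nrf2 peptide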
Tn6 DDE FP = DD(E)-Tn6 binding inhibition, primary FP screen; 0.21% of 370,000 active; inhibition, % at 8.3 µM; Fibrin DD(E) TRITC-Tn6 fluorescence polarization displacement; AID 720509;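 active means inhibition above a per-campaign cutoff: mean of compounds within control limits plus 3 SD, cut at about 15% in these data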;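 further: 0% = median of all compound wells on the plate and 100% = blocking peptide control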
Rtt109 HAT inh = C. albicans Rtt109 histone acetyltransferase inhibition | purified Rtt109/Vps75, ThioGlo CoA-SH fluorescence, 4 h | inhibition, % at 34.9 µM | 0.16% of 330,000 active;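 active means inhibition of at least 50% in every replicate; inconclusive means best replicate reaches 50% inhibition but some replicates fall short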
Target sequence (Q5AAJ8 whole entry, looked up): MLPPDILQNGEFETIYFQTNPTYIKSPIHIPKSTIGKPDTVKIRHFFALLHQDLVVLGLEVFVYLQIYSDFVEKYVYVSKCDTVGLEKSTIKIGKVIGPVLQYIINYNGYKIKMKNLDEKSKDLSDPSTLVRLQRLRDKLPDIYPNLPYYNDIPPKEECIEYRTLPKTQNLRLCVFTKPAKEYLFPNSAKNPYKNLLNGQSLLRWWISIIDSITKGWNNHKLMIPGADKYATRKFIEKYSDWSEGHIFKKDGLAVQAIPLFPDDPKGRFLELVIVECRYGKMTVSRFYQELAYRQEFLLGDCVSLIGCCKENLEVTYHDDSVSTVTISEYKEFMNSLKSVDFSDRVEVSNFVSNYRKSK
LANA DNA inh = KSHV C-LANA DNA binding inhibition. 0.078% of 340,000 active. MBP-C-LANA/FAM-LBS DNA binding, fluorescence polarization. inhibition, % at 9 µM. AID 504423;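 active means highest replicate inhibition at or above 60% at 9 µM, even if other replicates fall short; inactive means all replicates below 60% inhibition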;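 further: 0% = neutral control wells and 100% = 4 µM acridine orange control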
Active calls of the source: *; ? = inconclusive; / = not tested or not shown. Shown are actives, neighbours in structure and some others; about 0.6% of the full set was active somewhere.

SMILES	DDE Tn7 FP inh	Keap1-Nrf2 PPI	Tn6 DDE FP	Rtt109 HAT inh	LANA DNA inh
O=S1(=O)c2ccccc2-c2c(nnn2Cc2ccccc2)CN1C1CC1	-8	/	6	/	/
COc1cc(N(C)C)ccc1C=c1c2ccccc2n2c1cc(-c1ccccc1)[n+]2C	-1	-13	-9	-1	-32
O=C(/C=C/Nc1ccc([N+](=O)[O-])cc1Br)c1cccc2ccccc12	-7	-1	-1	51*	0
O=C(O)C1Nc2c(C(=O)N3CCOCC3)cccc2C2C=CCC12 (stereo unspecified)	/	0	/	-1	72*
COC(=O)[C@]12C[C@H](CC(=O)NCC3CCCCC3)C(=O)N(Cc3ccccc3)C1=C[C@H](COCc1ccccc1)O[C@@H]2C	-7	/	-4	/	/
CSc1cc(-c2ccccc2)n(C)c(=O)c1C#N	3	4	-3	1	1
COc1ccc(N2C(S)=C(C#N)C(=O)NC2c2ccco2)cc1 (stereo unspecified)	11	-1	0	63*	0
Cn1cc(/C=C2\SC(=O)NC2=S)c2ccccc21	16*	-5	-1	11	2
N#CC1(C#N)C(c2ccccc2)OC23CCCCC2C1(C#N)C(=N)O3 (stereo unspecified)	3	21*	-2	-397	44
COC(=O)[C@]12C=CCN1[C@H](c1ccc(OC)c(OC)c1)c1c(c3ccccc3n1S(=O)(=O)c1ccc(C)cc1)C2	-4	/	-2	/	/
CCn1c(CCn2c3ccccc3c3ccccc32)n[nH]c1=S	-1	-6	3	50*	0
COc1cc(S(=O)(=O)n2nc(C)cc2C)c(OC)cc1Cl	2	-6	5	65*	0
CN1CCN(c2ccc3c(c2)Oc2ccccc2CN(Cc2cn(Cc4ccccc4C(F)(F)F)nn2)S3(=O)=O)CC1	6	/	4	/	/
O=C(CC(Nc1ccccc1Cl)C(=O)O)c1ccccc1 (stereo unspecified)	2	5	2	0	-1
O=C(Nc1cccc(Cl)c1)N1CCOCC1	2	-2	0	/	1
Cc1ccc(-n2c(SCC(=O)Nc3ccc(OCc4ccccc4)cc3)nnc2-c2ccco2)cc1	4	/	0	/	/
O=C(CN1C(=O)CCSc2ccccc21)Nc1cccc(Cl)c1F	1	/	1	/	/
CN(C)c1ccccc1-c1cc(NC=O)c2ncc(-c3cccc(C(F)(F)F)c3)n2c1	-8	/	34*	/	/
CC(C)(C)NC(=O)C1CCC(CNc2c(N3CCCCC3)c(=O)c2=O)CC1 (stereo unspecified)	2	-4	1	15	0
c1ccc(CCn2nnnc2CN2CCCc3ccccc32)cc1	7	2	0	-1	-1
CC1(C(=O)NS(=O)(=O)c2ccc(Cl)cc2)CCN1C(=O)CCc1ccc(Cl)cc1Cl (stereo unspecified)	-1	/	6	/	/
CCN(C(=O)C1CCCN(c2nnc(-n3cccc3)s2)C1)c1ccccc1C (stereo unspecified)	-13	/	-4	/	/
CC(C)(CS(=O)(=O)[O-])NC(=O)CC[N+](C)(C)CCO	2	-1	0	0	82*
O=C(CSc1n[nH]c(-c2ccccc2Cl)n1)NC1CCCCC1	5	-3	-1	51*	1
O=c1ccc2cc3c([nH]c4ccc(Br)cc43)oc-2c1O	-15	55*	-18	129*	10
SMILES	DDE Tn7 FP inh	Keap1-Nrf2 PPI	Tn6 DDE FP	Rtt109 HAT inh	LANA DNA inh
CCn1cc(C(=O)N2CCN(c3ccc(F)cc3)CC2)c(=O)c2ccc(C)nc21	1	/	-2	/	/
CCN1/C(=C/C(C)=C/c2sc3ccccc3[n+]2CC)Sc2ccccc21	-4	-26	-17	134*	-27
CCCC(=O)NCc1ccc2c(c1)cc(C)n2C	0	-3	4	11	0
CC(C)(C)c1ccc(C(=O)Nc2cc(Cl)c(F)cc2C(=O)O)cc1	-7	/	-7	/	/
COc1ccccc1C(=O)NCC(=O)N=Nc1c(O)n(C(C)C)c2ccccc12	1	2	4	64*	-1
COc1cc(NCCCCC(C)N)c2nccc(C)c2c1 (stereo unspecified)	0	/	1	/	/
COc1ccc(CNC(=O)c2sc3nc(C)c(Cl)c(C)c3c2N)cc1	6	/	-8	/	/
Cc1cccc(Cn2cc(CN3CC(N(C)CCCOC(=O)c4cc5ccccc5o4)CS3(=O)=O)nn2)c1 (stereo unspecified)	0	/	-12	/	/
CC(=O)Nc1cc(Cl)c(N=Cc2ccc(O)cc2O)cc1Cl	-6	-10	17*	/	-1
CCC(=O)Nc1nnc(CSCc2ccc(F)cc2)s1	4	-1	3	4	0
CCc1ccc(N2CC(C(=O)OCC(=O)N(CC)c3c(N)n(Cc4ccccc4)c(=O)[nH]c3=O)CC2=O)cc1 (stereo unspecified)	0	188*	4	3	/
O=C(N[C@@H](Cc1c[nH]c2ccccc12)C(=O)O)c1ccc(Cl)cc1	-7	0	5	-4	-1
CC(=O)Nc1ccc(S(=O)(=O)N(C)CC(=O)N/N=C/c2cccc(O)c2)cc1	1	2	3	8	0
Cc1onc(-c2ccccc2)c1C(=O)Nc1cccc2nsnc12	-10	-6	-7	-4	116*
COc1ccc(CN(C)C(=O)c2cc(S(=O)(=O)N3CCCCCC3)ccc2OC)cc1OC	-1	6	6	57*	0
COc1cc(SC#N)ccc1N=Cc1c(C)[nH]n(-c2ccc(C)c(C)c2)c1=O	1	4	6	56*	-1
O=C(CSc1nnc(-c2ccccc2)n1-c1ccccc1)Nc1ccc(Oc2ccccc2)cc1	-2	/	0	/	/
Cc1ccc(C(=O)NCCNC(=O)COc2ccccc2Cl)cn1	8	-5	0	51*	-1
CC(NC(=O)COC(=O)c1ccc([N+](=O)[O-])o1)c1ccccc1 (stereo unspecified)	-4	0	-3	1	108*
C[C@H]1COc2cc(Br)ccc2S(=O)(=O)N1Cc1cn(Cc2ccc(F)cc2)nn1	1	/	0	/	/
COc1cc(Cl)ccc1S(=O)(=O)n1nc(C)cc1C	6	2	3	-3	0
O=C(NCC1COc2ccccc2O1)c1ccc(NC(=O)c2cccc(F)c2)cc1 (stereo unspecified)	9	/	1	/	/
O=C(OCc1ccccc1)N1CCC2CC1c1ccc(N3CCN(Cc4ccccc4)CC3)cc12 (stereo unspecified)	3	/	-1	/	/
Cn1c(COc2ccccc2)nnc1SCC(=O)Nc1ccc(OCc2ccccc2)cc1	-4	/	-6	/	/
CCOc1ccc(N2C(=O)C(Cl)=C(N3CCOCC3)C2=O)cc1	-1	1	0	116*	-1
